These results are taken from article PMC7480958 (ACS chemical biology, 2020).

For orientation: IC50 means the concentration needed to halve the response being measured.

For one series, the target named is human chymotrypsin (Homo sapiens, UniProt P17538). Briefly: Protease activity assay, chymotrypsin. In kind it is biochemical. The conditions noted are these: isoleucine in 1 versus valine in 2 and 3.
A further series relates to bovine trypsin. Description: Protease activity assay, trypsin. In kind it is biochemical. To be noted: incubated with up to 20 μM. Put shortly:
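Bovine trypsin in DPBS pH 7.4 with 0.01% Tween-20 and 2 mM DTT was preincubated for 30 min at 22°C with an equal volume of 3-fold serial dilutions of the test compound (DMSO stock; final 20 μM to 339 pM). The mix was added to z-Leu-Arg-Arg-AMC (final 100 μM; enzyme 10 nM). AMC fluorescence (360/460 nm) was read every 3 min at 22°C, and the rate (RFU/s) was taken over 30 min.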

The test system of series [1] is H-460 lung cancer cell line. Briefly: H-460 lung cancer cell cytotoxicity assay. In kind it is cell-based. The conditions noted are these: read-out: Cytotoxic activity IC50.
In another series the target is proteinase K (Parengyodontium album, UniProt P06873). Briefly: Protease activity assay, proteinase K. In kind it is biochemical, Engyodontium album.
Sequence of proteinase K (P06873 106-384): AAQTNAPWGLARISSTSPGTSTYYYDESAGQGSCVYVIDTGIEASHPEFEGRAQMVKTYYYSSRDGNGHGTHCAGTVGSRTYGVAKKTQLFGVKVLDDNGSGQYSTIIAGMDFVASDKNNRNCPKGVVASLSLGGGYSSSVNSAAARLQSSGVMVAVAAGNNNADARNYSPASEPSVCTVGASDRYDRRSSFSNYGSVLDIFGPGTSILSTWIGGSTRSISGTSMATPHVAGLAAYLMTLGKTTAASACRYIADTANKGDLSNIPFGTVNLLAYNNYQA

Sequence of human chymotrypsin (P17538 19-263): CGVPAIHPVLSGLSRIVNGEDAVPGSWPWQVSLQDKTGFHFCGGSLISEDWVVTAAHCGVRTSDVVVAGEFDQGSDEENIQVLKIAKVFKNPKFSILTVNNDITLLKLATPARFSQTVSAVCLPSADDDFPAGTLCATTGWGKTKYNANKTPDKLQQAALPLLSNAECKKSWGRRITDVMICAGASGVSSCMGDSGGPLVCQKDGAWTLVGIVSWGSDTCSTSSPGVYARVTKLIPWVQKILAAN

Regarding `C/C=C1\NC(=O)[C@@H](NC(=O)[C@@H](NC(=O)[C@H](C)NC(=O)C/C(C)=C/Cl)[C@@H](C)CC)[C@@H](C)OC(=O)[C@H](C(C)C)NC(=O)[C@H](Cc2ccc(O)cc2)N(C)C(=O)[C@H](Cc2ccccc2)N2C(=O)[C@H](CC[C@H]2O)NC1=O` [Tutuilamide A (1), tutuilamide A], the “Fold reduction in potency for chymotrypsin” value at human chymotrypsin was 2 fold. The “Inhibition of bovine trypsin” value in the series on bovine trypsin was “no inhibition”. In addition, the IC50 in series [1] amounted to 530 ± 40 nM.

Turning to `C/C=C1\NC(=O)[C@@H](NC(=O)[C@@H](NC(=O)[C@H](C)NC(=O)C/C(C)=C/Cl)C(C)C)[C@@H](C)OC(=O)[C@H](C(C)C)NC(=O)[C@H](Cc2ccc(O)cc2)N(C)C(=O)[C@H](Cc2ccccc2)N2C(=O)[C@H](CC[C@H]2O)NC1=O` [Tutuilamide B (2), tutuilamide B], in the series with bovine trypsin, the “Inhibition of bovine trypsin” value is recorded as “no inhibition”. In addition, in series [1], the IC50 worked out at 1270 ± 210 nM.

On proteinase K, `C/C=C1\NC(=O)[C@@H](NC(=O)[C@H](CCC(N)=O)NC(=O)CCCCC)[C@@H](C)OC(=O)[C@H](C(C)C)NC(=O)[C@H](Cc2ccc(O)cc2)N(C)C(=O)[C@H](Cc2ccccc2)N2C(=O)[C@H](CC[C@H]2O)NC1=O` [Lyngbyastatin 7, lyngbyastatin 7] registered an IC50 of 1570 nM.

For the compound `C/C=C1\NC(=O)[C@@H](NC(=O)[C@@H](NC(=O)C/C(=C/Cl)CC)C(C)C)[C@@H](C)OC(=O)[C@H](C(C)C)NC(=O)[C@H](Cc2ccc(O)cc2)N(C)C(=O)[C@H](Cc2ccccc2)N2C(=O)[C@H](CC[C@H]2O)NC1=O` [Tutuilamide C (3), tutuilamide C], in the series with bovine trypsin, the “Inhibition of bovine trypsin” value was “no inhibition”. Besides, in series [1], the IC50 came out at 4780 ± 450 nM.
